Several values for one entry are separate records, joined by “and”; a condition that tells them apart may be missing. Equal values may be shown once.
Tested on: HEK-293T
Experiment: Multiplex assay against HEK293T
Format: toxicity, cell-based
Conditions: human
How it was run: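 Live cells were stained at seeding with Hoechst33342, BioTracker Green Microtubule Cytoskeleton Dye, MitoTracker Red and Annexin V Alexa Fluor 680. Following compound addition, they were imaged on a CQ1 microscope at 37°C and 5% CO2 and gated by CellPathfinder machine learning into Hoechst high-intensity objects or normal cells, with normal cells split into healthy, pyknosed or fragmented nuclei and pyknosed cells into mitotic or apoptotic. Tubulin, mitochondrial-mass and membrane-permeability phenotypes are per cents of healthy-nucleus cells.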

[1] = 12 h, 1 µM, compound concentration 1 uM
[2] = 12 h, 10 µM, compound concentration 10 uM
[3] = 24 h, 1 µM, compound concentration 1 uM
[4] = 24 h, 10 µM, compound concentration 10 uM
[5] = 48 h, 1 µM, compound concentration 1 uM
[6] = 48 h, 10 µM, compound concentration 10 uM

COc1ccc(-n2c(C)c([N+](=O)[O-])c3ccc(O)cc32)cc1
Population Apoptotic (%) [1]: 6.21% and 10.43%
Population Fragmented Nuclei (%) [1]: 1.16% and 7.69%
Population Hoechst High Intensity Objects (%) [1]: 0%
Population Membrane Permeable-Phenotype (%) [1]: 1.02% and 0%
Population Mitochondria Different-Phenotype (%) [1]: 36.04% and 17.65%
Population Mitotic Cells (%) [1]: 93.79% and 89.57%
Population Normal (%) [1]: 100%
Population Pyknosed Nuclei (%) [1]: 41.91% and 80.42%
Total Cell Count [1]: 346 and 143
Population Apoptotic (%) [2]: 9.49% and 17.86%
Population Fragmented Nuclei (%) [2]: 2.91% and 1.47%
Population Hoechst High Intensity Objects (%) [2]: 0.24% and 0.73%
Population Membrane Permeable-Phenotype (%) [2]: 0.41% and 0%
Population Mitochondria Different-Phenotype (%) [2]: 38.27% and 18.18%
Population Mitotic Cells (%) [2]: 90.51% and 82.14%
Population Normal (%) [2]: 99.76% and 99.27%
Population Pyknosed Nuclei (%) [2]: 38.26% and 82.35%
Population Apoptotic (%) [3]: 11.43% and 19%
Population Fragmented Nuclei (%) [3]: 1.47% and 4.73%
Population Healthy Nuclei (%) [3]: 72.84% and 27.7%
Population Hoechst High Intensity Objects (%) [3]: 0%
Population Membrane Permeable-Phenotype (%) [3]: 0.76% and 2.44%
Population Mitochondria Different-Phenotype (%) [3]: 19.9% and 19.51%
Population Mitotic Cells (%) [3]: 88.57% and 81%
Population Normal (%) [3]: 100%
Population Pyknosed Nuclei (%) [3]: 25.69% and 67.57%
Population Apoptotic (%) [4]: 20% and 19.35%
Population Fragmented Nuclei (%) [4]: 2.53% and 2.65%
Population Healthy Nuclei (%) [4]: 71.03% and 35.76%
Population Hoechst High Intensity Objects (%) [4]: 0% and 0.66%
Population Membrane Permeable-Phenotype (%) [4]: 0.97% and 1.85%
Population Mitochondria Different-Phenotype (%) [4]: 27.18% and 12.96%
Population Mitotic Cells (%) [4]: 80% and 80.65%
Population Normal (%) [4]: 100% and 99.34%
Population Pyknosed Nuclei (%) [4]: 26.44% and 61.59%
Population Tubulin-Different-Phenotype (%) [4]: 27.51% and 11.11%
Total Cell Count [4]: 435 and 152
Population Apoptotic (%) [5]: 9.35% and 22.41%
Population Fragmented Nuclei (%) [5]: 2.61% and 2.72%
Population Healthy Nuclei (%) [5]: 87.04% and 65.76%
Population Hoechst High Intensity Objects (%) [5]: 0.1% and 0%
Population Membrane Permeable-Phenotype (%) [5]: 3.78% and 1.65%
Population Mitochondria Different-Phenotype (%) [5]: 21% and 23.97%
Population Mitotic Cells (%) [5]: 90.65% and 77.59%
Population Normal (%) [5]: 99.9% and 100%
Population Apoptotic (%) [6]: 17.07% and 21.57%
Population Fragmented Nuclei (%) [6]: 3.71% and 2.48%
Population Healthy Nuclei (%) [6]: 84.59% and 65.84%
Population Hoechst High Intensity Objects (%) [6]: 0.14% and 0%
Population Membrane Permeable-Phenotype (%) [6]: 5.23% and 1.89%
Population Mitochondria Different-Phenotype (%) [6]: 33.9% and 25.47%
Population Mitotic Cells (%) [6]: 82.93% and 78.43%
Population Normal (%) [6]: 99.86% and 100%
Population Pyknosed Nuclei (%) [6]: 11.7% and 31.68%

CC[C@H]1OC(=O)[C@H](C)[C@@H](O[C@H]2C[C@@](C)(OC)[C@@H](O)[C@H](C)O2)[C@H](C)[C@@H](O[C@@H]2O[C@H](C)C[C@H](N(C)C)[C@H]2O)[C@@]2(C)CC(C)=C(O2)[C@H](C)[C@@H](O)[C@]1(C)O
Population Apoptotic (%) [1]: 35% and 45%
Population Fragmented Nuclei (%) [1]: 8% and 3%
Population Healthy Nuclei (%) [1]: 74% and 84%
Population Hoechst High Intensity Objects (%) [1]: 6% and 7%
Population Membrane Permeable-Phenotype (%) [1]: 0%
Population Mitochondria Different-Phenotype (%) [1]: 56% and 72%
Population Mitotic Cells (%) [1]: 64% and 54%
Population Normal (%) [1]: 93% and 92%
Population Pyknosed Nuclei (%) [1]: 17% and 11%
Population Tubulin-Different-Phenotype (%) [1]: 41% and 27%
Total Cell Count [1]: 367 and 300
Population Apoptotic (%) [2]: 55% and 56%
Population Fragmented Nuclei (%) [2]: 8% and 11%
Population Healthy Nuclei (%) [2]: 71% and 72%
Population Hoechst High Intensity Objects (%) [2]: 13% and 10%
Population Membrane Permeable-Phenotype (%) [2]: 0%
Population Mitochondria Different-Phenotype (%) [2]: 87% and 91%
Population Mitotic Cells (%) [2]: 44% and 43%
Population Normal (%) [2]: 86% and 89%
Population Pyknosed Nuclei (%) [2]: 19% and 16%
Population Tubulin-Different-Phenotype (%) [2]: 76% and 77%
Total Cell Count [2]: 383 and 217
Population Apoptotic (%) [3]: 20% and 35%
Population Fragmented Nuclei (%) [3]: 8%
Population Healthy Nuclei (%) [3]: 78%
Population Hoechst High Intensity Objects (%) [3]: 3% and 6%
Population Membrane Permeable-Phenotype (%) [3]: 0%
Population Mitochondria Different-Phenotype (%) [3]: 35% and 49%
Population Mitotic Cells (%) [3]: 79% and 64%
Population Normal (%) [3]: 96% and 93%
Population Pyknosed Nuclei (%) [3]: 13% and 12%
Population Tubulin-Different-Phenotype (%) [3]: 24% and 22%
Total Cell Count [3]: 493 and 371
Population Apoptotic (%) [4]: 42% and 70%
Population Fragmented Nuclei (%) [4]: 9% and 10%
Population Healthy Nuclei (%) [4]: 75% and 71%
Population Hoechst High Intensity Objects (%) [4]: 11% and 10%
Population Membrane Permeable-Phenotype (%) [4]: 0%
Population Mitochondria Different-Phenotype (%) [4]: 74% and 87%
Population Mitotic Cells (%) [4]: 57% and 29%
Population Normal (%) [4]: 88% and 89%
Population Pyknosed Nuclei (%) [4]: 15% and 18%
Population Tubulin-Different-Phenotype (%) [4]: 75% and 80%
Total Cell Count [4]: 499 and 254
Population Apoptotic (%) [5]: 30% and 21%
Population Fragmented Nuclei (%) [5]: 12%
Population Healthy Nuclei (%) [5]: 76% and 78%
Population Hoechst High Intensity Objects (%) [5]: 8% and 6%
Population Membrane Permeable-Phenotype (%) [5]: 0%
Population Mitochondria Different-Phenotype (%) [5]: 28% and 34%
Population Mitotic Cells (%) [5]: 69% and 78%
Population Normal (%) [5]: 91% and 93%
Population Pyknosed Nuclei (%) [5]: 11% and 9%
Population Tubulin-Different-Phenotype (%) [5]: 21% and 20%
Total Cell Count [5]: 718 and 584
Population Apoptotic (%) [6]: 50% and 53%
Population Fragmented Nuclei (%) [6]: 12%
Population Healthy Nuclei (%) [6]: 74% and 75%
Population Hoechst High Intensity Objects (%) [6]: 10% and 12%
Population Membrane Permeable-Phenotype (%) [6]: 1% and 0%
Population Mitochondria Different-Phenotype (%) [6]: 61% and 84%
Population Mitotic Cells (%) [6]: 50% and 46%
Population Normal (%) [6]: 89% and 87%
Population Pyknosed Nuclei (%) [6]: 12% and 11%
Population Tubulin-Different-Phenotype (%) [6]: 56% and 73%
Total Cell Count [6]: 671 and 300
